Experimental data gathered from unrelated publications.
Compare with care: the assays were run in different laboratories.
Target: Rho-associated protein kinase 2 (ROCK2, Homo sapiens, UniProt O75116)

SMILES	effect on	mode	method	concentration	quantity	value
Cn1cncc1[C@@](O)(COc1ccc(C#N)cc1-c1ccc(OC(F)(F)F)cc1)c1ccc(C#N)cc1	cell-free assay		competition with immobilised ligand	1 µM	remaining binding	100%
C#Cc1n[nH]c2c(-c3cn([C@@H](C)c4ccccc4)c(=O)[nH]c3=O)cc(F)cc12	enzyme activity	inhibitor		0.1 µM	inhibition	3%
Cn1cc(-c2cc(F)cc(N3CCn4c(cc5c4CCCC5)C3=O)c2CO)cc(Nc2ccc(N3CCN(C4COC4)CC3)cn2)c1=O	enzyme activity	inhibitor		0.1 µM	inhibition	1%
COc1cc(Nc2ncc(F)c(Nc3ccc4c(n3)NC(=O)C(C)(C)O4)n2)cc(OC)c1OC	binding			10 µM	inhibition	86%
O=c1[nH]c2ccccc2n1C1CCN(Cc2ccc(-c3[nH]c4cc5ncnc5cc4nc3-c3ccccc3)cc2)CC1	cell-free assay			0.5 µM	remaining signal	109%
COc1ncccc1-c1cnn2ccc(N3CCN(C(=O)OC(C)C)CC3)nc12	binding		competition with immobilised ligand	1 µM	remaining binding	86%
CC(C)(C)c1cc(C=C(C#N)C#N)cc(Br)c1O	enzyme activity	inhibitor		0.5 µM	remaining activity	95.6%
Cn1cc(-c2cccc(N3CCc4c(sc5c4CC(C)(C)C5)C3=O)c2CO)cc(Nc2ccncn2)c1=O	enzyme activity	inhibitor		1 µM	inhibition	1%
Cc1nn(C)cc1-c1nc2c(N3CCN(Cc4ccc(Cl)cc4)CC3)c(Cl)cnc2[nH]1	binding		competition with immobilised ligand	1 µM	remaining binding	35%
N#CC1(c2ccccn2)CCN(Cc2cc(C(=O)O)c(=O)n3ccccc23)CC1	cell-free assay		competition with immobilised ligand	1 µM	remaining binding	85%
C#Cc1n[nH]c2c(-c3cn(C(C)c4ccccn4)c(=O)[nH]c3=O)cc(F)cc12 (stereo not drawn)	enzyme activity	inhibitor		1 µM	inhibition	4.2%
Nc1ncc(-c2nc(N3CCOCC3)nc(N3CCOCC3)n2)c(C(F)F)n1	binding		competition with immobilised ligand	10 µM	remaining binding	100%
